According to ChEMBL document CHEMBL1133526, “Molecular simplification of 1,4-diazabicyclo[4.3.0]nonan-9-ones gives piperazine derivatives that maintain high nootropic activity” (2000):
“And” between values parts separate entries of the source, which are not always exact repeats. Identical values can stand only once.

Columns and labels:
Type in all cases: functional
Mus musculus [1] = species: Mus musculus; assay: (§1) Change in entry latency expressed as [(entry latency on day 2)-(entry latency on day 1)]
Procedure, shortened: (§2)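 Mouse passive avoidance test using a light/dark box. Entering the dark side drops the mouse 40 cm into 10 °C water. Training is on day 1 and retention 24 h later. Test drug is given sc 20 min before training, in saline or DMSO/H2O vehicle. […] Mice not entering within 60 s are excluded. Retention latency is capped at 120 s. Δ = day 2 − day 1 latency.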

Mus musculus [2] = assay: Minimum effective dose administered subcutaneously in mouse, activity given with reference to piracetam; conditions: for minimal effective dose: Mus musculus, sc, read-out: MED
Procedure, shortened: (§3)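 Mouse passive avoidance with scopolamine-induced amnesia (1.5 mg/kg ip after training; 40 cm fall into 10 °C water as punishment). Compounds are given sc in 1:10 dilution steps 20 min before training, in saline or DMSO/H2O. […] Piracetam is the ip reference.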

Mus musculus [3] = assay: Nootropic effect of the compound, when administered subcutaneously, on mouse passive Avoidance test, using Scopolamine as Amnesic drug on 1 st day
Mus musculus [4] = assay: Nootropic effect of the compound, when administered subcutaneously, on mouse passive Avoidance test, using Scopolamine as Amnesic drug on 2 nd day
Mus musculus [5] = species: Mus musculus; assay: as §1; remark: listed apart in the source
Mus musculus [6] = assay: Minimum effective dose administered subcutaneously in mouse passive avoidance test; conditions: sc, read-out: MED; procedure, shortened: as §3
Mus musculus [7] = assay: Nootropic effect of the compound, when administered subcutaneously, on mouse passive Avoidance test, using Scopolamine as Amnesic drug on 2nd day; procedure, shortened: as §2
Mus musculus [8] = assay: Minimum effective dose administered subcutaneously in mouse, activity given with reference to piracetam, dose administered is limited by solubility problems; conditions: sc, read-out: MED; procedure, shortened: as §3
Mus musculus [9] = species: Mus musculus; assay: Change in entry latency expressed as [(latency on day 2)-(latency on day 1)]; procedure, shortened: as §2
Mus musculus [10] = assay: Effect of 0.1 mg/kg compound, when administered intraperitoneally along with saline, on Amnesia in mouse passive Avoidance test on 1st day; conditions: route intraperitoneal
Procedure, shortened: (§4)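 Mouse passive avoidance without an amnesic agent. Compound is given ip at 0.1 mg/kg 20 min before training, followed by saline. Entry latency into the dark compartment (punishment: 40 cm fall into 10 °C water) is recorded on day 1 and in retention 24 h later, capped at 120 s. Compared with saline controls.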

Mus musculus [11] = assay: Effect of 0.1 mg/kg compound, when administered intraperitoneally along with saline, on Amnesia in mouse passive Avoidance test on 2nd day; conditions: route intraperitoneal; procedure, shortened: as §4
Mus musculus [12] = assay: Effect of 0.1 mg/kg compound, when administered intraperitoneally, on Amnesia induced by Baclofen (2 mg/Kg ip) in mouse passive Avoidance test on 1st day; conditions: route intraperitoneal
Procedure, shortened: (§5)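 Mouse passive avoidance. Compound is given ip 20 min before training. Diphenhydramine (20 mg/kg ip) or baclofen (2 mg/kg ip) is injected immediately after training. Entry latency into the dark, water-pitfall compartment is measured on day 1 and 24 h later, capped at 120 s. Compared with amnesic-only mice.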

Mus musculus [13] = assay: Effect of 0.1 mg/kg compound, when administered intraperitoneally, on Amnesia induced by Baclofen (2 mg/Kg ip) in mouse passive Avoidance test on 2nd day; conditions: route intraperitoneal; procedure, shortened: as §5
Mus musculus [14] = assay: Effect of 0.1 mg/kg compound, when administered intraperitoneally, on Amnesia induced by Clonidine (0.125 mg/Kg ip) in mouse passive Avoidance test on 2 nd day; conditions: route intraperitoneal
Procedure, shortened: (§6)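 Mouse passive avoidance. Compound is given ip 20 min before training. Clonidine (0.125 mg/kg ip) is injected 60 min before training. Entry latency into the dark compartment (40 cm fall into 10 °C water) is measured on day 1 and 24 h later, capped at 120 s. Compared with clonidine-only mice.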

Mus musculus [15] = assay: Effect of 0.1 mg/kg compound, when administered intraperitoneally, on Amnesia induced by diphenhydramine (20 mg/Kg) in mouse passive Avoidance test on 2 nd day; conditions: route intraperitoneal; procedure, shortened: as §5
Mus musculus [16] = assay: Effect of 0.1 mg/kg compound, when administered intraperitoneally, on Amnesia induced by diphenhydramine (20 mg/Kg) in mouse passive Avoidance test on 1st day; conditions: route intraperitoneal; procedure, shortened: as §5
Mus musculus [17] = assay: Effect of 0.1 mg/kg compound, when administered intraperitoneally, on Amnesia induced Clonidine (0.125 mg/kg) in mouse passive Avoidance test on 1st day; conditions: route intraperitoneal; procedure, shortened: as §6

In the case of CCCC(=O)N1CCN(C(=O)c2ccc(F)cc2)CC1, the “Change in entry latency” value (Mus musculus [1]) is reported as 92.2 s, the minimal effective dose (Mus musculus [2]) is reported as 10 mg/kg and the Entry latency (Mus musculus [3]) is reported as 19.8 s. For the same compound, the Entry latency (Mus musculus [4]) was 112 s.

For CCCN1CCN(S(=O)(=O)c2ccc(F)cc2)CC1, the “Change in entry latency” value (Mus musculus [1]) was 81.4 s, the minimal effective dose (Mus musculus [2]) was 1 mg/kg and the Entry latency (Mus musculus [3]) was 15.3 s. It also gave an Entry latency (Mus musculus [4]) of 96.7 s.

For CCC(=O)N1CCN(S(=O)(=O)c2ccccc2)CC1, the Entry latency (Mus musculus [5]) was 113 s, the minimal effective dose (Mus musculus [6]) was 0.1 mg/kg and the Entry latency (Mus musculus [3]) was 19 s. It also gave an Entry latency (Mus musculus [4]) of 132 s.

For CCCC(=O)N1CCN(S(=O)(=O)c2ccccc2)CC1, the “Change in entry latency” value (Mus musculus [1]) was 70.4 s, the minimal effective dose (Mus musculus [6]) was 1 mg/kg and the Entry latency (Mus musculus [3]) was 15 s. The Entry latency (Mus musculus [4]) was 85.4 s.

CCC(=O)N1CCN(C(=O)c2ccc(OC)cc2)CC1 was tested, and the “Change in entry latency” value (Mus musculus [1]) was 78.5 s, the minimal effective dose (Mus musculus [2]) was 10 mg/kg and the Entry latency (Mus musculus [3]) was 17.6 s. It also gave an Entry latency (Mus musculus [4]) of 96.1 s.

In the case of CCCC(=O)N1CCN(C(=O)c2ccccc2)CC1, the “Change in entry latency” value (Mus musculus [1]) is reported as 89.8 s, the minimal effective dose (Mus musculus [2]) is reported as 1 mg/kg and the Entry latency (Mus musculus [3]) is reported as 13.8 s. The Entry latency (Mus musculus [4]) was 103.6 s.

For CCC(=O)N1CCN(S(=O)(=O)c2ccc(F)cc2)CC1, the Entry latency (Mus musculus [5]) was 74.7 s, the minimal effective dose (Mus musculus [6]) was 0.01 mg/kg and the Entry latency (Mus musculus [3]) was 15.9 s. The Entry latency (Mus musculus [4]) was 90.6 s.

For CC(=O)N1CCN(C(=O)c2ccc(F)cc2)CC1, the “Change in entry latency” value (Mus musculus [1]) was 72.6 s, the minimal effective dose (Mus musculus [2]) was 10 mg/kg and the Entry latency (Mus musculus [3]) was 17.5 s. It also gave an Entry latency (Mus musculus [4]) of 91.1 s.

In the case of CCC(=O)N1CCN(Cc2ccccc2)CC1, the “Change in entry latency” value (Mus musculus [1]) is reported as 81.1 s, the minimal effective dose (Mus musculus [2]) is reported as 10 mg/kg and the Entry latency (Mus musculus [3]) is reported as 12.8 s. For the same compound, the Entry latency (Mus musculus [7]) was 93.9 s.

For CC(=O)N1CCN(S(=O)(=O)c2ccc(F)cc2)CC1, the Entry latency (Mus musculus [5]) was 69.2 s, the minimal effective dose (Mus musculus [2]) was 0.01 mg/kg and the Entry latency (Mus musculus [3]) was 19.8 s. For the same compound, the Entry latency (Mus musculus [4]) was 89 s.

For CCC(=O)N1CCN(C(=O)c2ccc(F)cc2)CC1, the “Change in entry latency” value (Mus musculus [1]) was 60.2 s, the minimal effective dose (Mus musculus [2]) was 30 mg/kg and the Entry latency (Mus musculus [3]) was 16.9 s. For the same compound, the Entry latency (Mus musculus [4]) was 77.1 s.

With CCC(=O)N1CCN(C(=O)c2ccc(Cl)cc2)CC1 the minimal effective dose (Mus musculus [8]) was > 1 mg/kg.

CC(=O)N1CCN(S(=O)(=O)c2ccc(F)cc2)CC1C (centres undefined) was tested, and the minimal effective dose (Mus musculus [6]) was 0.1 mg/kg, the Entry latency (Mus musculus [3]) was 16.6 s and the Entry latency (Mus musculus [4]) was 99.2 s.

For CC1C[C@@H]2CN(C(=O)c3ccccc3)CCN2C1=O (stereo in doubt; exo), the MED (Mus musculus [2]) was 1 mg/kg.

In the case of O=C1CCC2CN(S(=O)(=O)c3ccc(F)cc3)CCN12 (centres undefined), the “Change in entry latency” value (Mus musculus [1]) is reported as 80.2 s and 64.1 s and 66.7 s, the “Change in entry latency” value (Mus musculus [9]) is reported as 79.6 s and the Entry latency (Mus musculus [10]) is reported as 14.3 s. For the same compound, the Entry latency (Mus musculus [11]) was 94.5 s, the Entry latency (Mus musculus [12]) was 12.3 s and the Entry latency (Mus musculus [13]) was 76.4 s. The Entry latency (Mus musculus [14]) was 81.2 s, the Entry latency (Mus musculus [15]) was 95.2 s and the Entry latency (Mus musculus [16]) was 15.6 s. It also gave an Entry latency (Mus musculus [17]) of 14.5 s.
